Data reported in ChEMBL document CHEMBL3244304, “Correlation of biological activity and high-pressure liquid chromatographic retention index for a series of propranolol, barbiturate, and anthranilic acid analogues” (J Med Chem, 1979).

Columns and labels:
[1] = Retention index of the compound by HPLC method; format: physicochemical
[2] = Octanol-buffer partition coefficient, log P of the compound at pH 8.0 by ultraviolet spectroscopy; format: physicochemical
In short: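 Drug distributed between an octanol phase and an aqueous buffer at pH 8.0, the same way as the pH 7.0 phosphate-buffer method. Drug in each phase quantified by ultraviolet spectroscopy, and the log of the octanol/buffer distribution ratio was reported.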

[3] = Octanol-water partition coefficient, log P of nonionized form of compound; format: physicochemical
Oryctolagus cuniculus = species: Oryctolagus cuniculus; experiment: Hypnotic activity in rabbit; format: functional
In short: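 Rabbits; value expressed as negative log of the minimum effective dose (mol/kg).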

[4] = Inhibition of Arbacia egg cell division; format: functional
In short: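 Arbacia egg cell division; value expressed as negative log of the molar drug concentration needed to reduce cell division 50%.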

SMILES: O=C(O)c1ccccc1NS(=O)(=O)c1ccccc1
- Retention_index [1]: 530
- logD [2]: -0.46

SMILES: O=C(O)c1ccccc1NS(=O)(=O)c1ccc(F)cc1
- Retention_index [1]: 565
- logD [2]: 0.03

SMILES: Cc1ccc(S(=O)(=O)Nc2ccccc2C(=O)O)cc1
- Retention_index [1]: 606
- logD [2]: 0.05

SMILES: O=C(O)c1ccccc1NS(=O)(=O)c1ccc(Cl)cc1
- Retention_index [1]: 656
- logD [2]: 0.54

SMILES: O=C(O)c1ccccc1NS(=O)(=O)c1ccc([N+](=O)[O-])cc1
- Retention_index [1]: 586
- logD [2]: -0.03

SMILES: O=C(O)c1ccccc1NS(=O)(=O)c1ccc(Br)cc1
- Retention_index [1]: 678
- logD [2]: 0.83

SMILES: CCC1(CCC(C)C)C(=O)NC(=O)NC1=O [AMOBARBITAL]
- logP [3]: 1.95
- Retention_index [1]: 681

SMILES: C=CCC1(C(C)C)C(=O)NC(=O)NC1=O [APROBARBITAL]
- logP [3]: 1.15
- Retention_index [1]: 552
- pMED (Oryctolagus cuniculus): 3.6

SMILES: CCC1(CC)C(=O)NC(=O)NC1=O [BARBITAL]
- logP [3]: 0.65
- Retention_index [1]: 423
- pMED (Oryctolagus cuniculus): 3.09

SMILES: O=C1CC(=O)NC(=O)N1 [BARBITURIC ACID]
- logP [3]: -1.35
- Retention_index [1]: 53

SMILES: CCC(C)C1(CC)C(=O)NC(=O)NC1=O (centres undefined) [BUTABARBITAL]
- logP [3]: 1.45
- Retention_index [1]: 600
- pMED (Oryctolagus cuniculus): 3.63

SMILES: C=CCC1(CC(C)C)C(=O)NC(=O)NC1=O [BUTALBITAL]
- logP [3]: 1.45
- Retention_index [1]: 616

SMILES: CCCCC1(CC)C(=O)NC(=O)NC1=O [BUTETHAL]
- pED50 [4]: 2.4
- logP [3]: 1.65
- Retention_index [1]: 610
- pMED (Oryctolagus cuniculus): 3.72

SMILES: CCC1(C2=CCCCC2)C(=O)NC(=O)NC1=O [CYCLOBARBITAL]
- logP [3]: 1.86
- Retention_index [1]: 604

SMILES: CN1C(=O)NC(=O)C(C)(C2=CCCCC2)C1=O (centres undefined) [HEXOBARBITAL]
- logP [3]: 1.92
- Retention_index [1]: 648

SMILES: CCC1(CC)C(=O)NC(=O)N(C)C1=O [METHARBITAL]
- logP [3]: 1.21
- Retention_index [1]: 532

SMILES: C=CCC1(C(C)C#CCC)C(=O)N=C(O)N(C)C1=O (centres undefined) [METHOHEXITAL]
- logP [3]: 2.19
- Retention_index [1]: 776

SMILES: CCCC(C)C1(CC)C(=O)NC(=O)NC1=O (centres undefined) [PENTOBARBITAL]
- logP [3]: 1.95
- Retention_index [1]: 686

SMILES: CCC1(c2ccccc2)C(=O)NC(=O)NC1=O [PHENOBARBITAL]
- Retention_index [1]: 523

SMILES: C=CCC1(C(C)CCC)C(=O)NC(=O)NC1=O (centres undefined) [SECOBARBITAL]
- logP [3]: 2.15
- Retention_index [1]: 728
- pMED (Oryctolagus cuniculus): 4.2

SMILES: C=CCC1(C(C)CCC)C(=O)N=C(S)NC1=O (centres undefined) [THIAMYLAL]
- logP [3]: 3.2
- Retention_index [1]: 760

SMILES: CCCC(C)C1(CC)C(=O)NC(=S)NC1=O (centres undefined) [THIOPENTAL]
- logP [3]: 3
- Retention_index [1]: 732
